# Source: PubChem BioAssay
# Most compounds without a hit are left out; they make up all but 2.3% or so of the library.
# TRPC6 activator: mouse TRPC6 channel activators, primary screen, cell-based, HEK293, membrane potential dye; Short transient receptor potential channel 6 (Mus musculus), Q61143; HEK293-TRPC6 membrane potential dye fluorescence; active compounds read high; B-score at 10 µM; hit rate 0.13% among 310,000; AID 2550, 2010;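 active = B-score of the integrated fluorescence ratio above library mean plus 3 SD, and starting fluorescence ratio within library mean plus 5 SD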;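 also: higher score means more depolarization so channel activation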
# Target sequence (Q61143 whole entry, looked up): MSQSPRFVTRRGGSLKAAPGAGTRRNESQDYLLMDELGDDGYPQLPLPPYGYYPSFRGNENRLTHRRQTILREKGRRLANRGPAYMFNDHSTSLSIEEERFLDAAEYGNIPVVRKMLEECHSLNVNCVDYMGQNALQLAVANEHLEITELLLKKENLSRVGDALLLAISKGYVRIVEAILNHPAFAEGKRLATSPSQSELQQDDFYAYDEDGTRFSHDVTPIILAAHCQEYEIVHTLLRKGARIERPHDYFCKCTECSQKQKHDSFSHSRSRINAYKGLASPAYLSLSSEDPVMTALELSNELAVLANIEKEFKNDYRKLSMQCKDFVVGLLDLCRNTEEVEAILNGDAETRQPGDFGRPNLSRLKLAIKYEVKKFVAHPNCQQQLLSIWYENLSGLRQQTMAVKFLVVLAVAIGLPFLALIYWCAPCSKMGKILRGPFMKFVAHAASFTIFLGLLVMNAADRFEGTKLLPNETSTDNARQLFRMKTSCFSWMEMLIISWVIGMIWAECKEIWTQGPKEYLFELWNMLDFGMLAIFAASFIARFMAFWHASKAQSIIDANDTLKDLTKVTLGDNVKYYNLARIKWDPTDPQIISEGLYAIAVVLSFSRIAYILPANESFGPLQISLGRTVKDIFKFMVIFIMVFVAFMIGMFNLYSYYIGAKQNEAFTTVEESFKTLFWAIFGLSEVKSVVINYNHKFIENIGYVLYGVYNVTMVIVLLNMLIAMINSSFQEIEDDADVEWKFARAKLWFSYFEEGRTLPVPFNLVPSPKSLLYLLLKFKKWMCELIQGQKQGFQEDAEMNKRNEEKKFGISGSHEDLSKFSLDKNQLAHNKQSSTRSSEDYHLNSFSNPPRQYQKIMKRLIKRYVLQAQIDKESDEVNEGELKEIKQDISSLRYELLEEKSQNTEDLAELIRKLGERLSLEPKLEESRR
# TRPC6 inh: mouse TRPC6 channel inhibitors, primary screen, cell-based, HEK293, membrane potential dye; Short transient receptor potential channel 6 (Mus musculus), Q61143; AID 2553, 2010; ACh-evoked depolarization; active compounds read low; hit rate 1.1% among 310,000; B-score at 10 µM;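 active = B-score under library mean minus 3 SD, initial fluorescence not abnormally high, positive integrated signal ratio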;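 also: B-score derived from integrated fluorescence ratio over the kinetic read; more negative B-score means stronger inhibition of depolarization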
# TRPC4 block: inhibitors of mouse TRPC4 channel, primary screen, Fluo4 calcium, HEK293 TRPC4beta/mu-opioid cells | Short transient receptor potential channel 4 (Mus musculus), Q9QUQ5 | DAMGO-evoked Fluo4 calcium flux; active compounds read low | B-score at 10 µM | hit rate 0.39% among 300,000;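 active = B-score over 3 SD under the library average, no early fluorescence shift, positive overall ratio signal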
#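 material = TRPC4beta/mu-opioid receptor HEK293 cell line | probe or stimulus = sequential submaximal and maximal DAMGO stimulation | compound dosing = one concentration per compound | measured by = Fluo4 Ca2+ flux fluorescence | evaluation = integrated fluorescence ratio relative to baseline, converted to per-well B score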
# TRPC4 act: activators of mouse TRPC4 channel, primary screen, Fluo4 calcium, HEK293 TRPC4beta/mu-opioid cells. Short transient receptor potential channel 4 (Mus musculus), Q9QUQ5. Fluo4 calcium fluorescence; active compounds read high. B-score at 10 µM. hit rate 0.49% among 310,000;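 active = B-score above 5 SD of library B-scores, and initial fluorescence ratio not above library mean plus 5 SD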;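 also: positive B-score marks a calcium rise read as TRPC4 activation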
#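 Technique: kinetic Fluo4 calcium fluorescence; Test system: TRPC4beta and mu-opioid receptor HEK293 stable cells; Measure: B-scored integrated calcium fluorescence ratio; Benchmarks: low control buffer alone, high control maximal DAMGO; Schedule: 45 min room-temperature Fluo4 loading, 110 s read.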
# TRPC4 potent: positive allosteric modulators of TRPC4, primary screen, cell-based, mouse TRPC4beta, HEK293 mu-opioid, Fluo-4 calcium. Short transient receptor potential channel 4 (Mus musculus), Q9QUQ5. DAMGO EC20, Fluo-4 Ca2+ flux; active compounds read high. B-score at 10 µM. hit rate 0.42% among 310,000;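 active = B-score of calcium response area above 5 SD of library B-scores, with initial fluorescence ratio within 5 SD of library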;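 also: B-score of integrated fluorescence ratio over time as area under calcium response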
# TRPC4 spec 2: second selectivity test of TRPC6 inhibitors: effect on mouse TRPC4; HEK293 TRPC4/MOR, membrane potential dye fluorescence; channel activated by saturating DAMGO dose; hit rate 42% among 920; AID 2776; inhibition, % at 10 µM; shares compounds with TRPC6 inh;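 active = compounds whose fluorescence signal differed from control wells by over 3 SD, either direction, in both duplicate plates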
# TRPC4 spec: mouse TRPC4 modulation by TRPC6 hits, confirmation, selectivity assay for TRPC6 inhibitor project, cell-based, HEK293 TRPC4/mu-opioid, membrane potential dye. activity change, negative = inhibition, % at 10 µM. AID 2777, 2010. hit rate 61% among 920. shares compounds with TRPC6 inh. membrane potential fluorescence;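 active = rise or fall in signal beyond 3 SD of buffer-only wells in both replicate plates, either sign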;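 also: integrated kinetic ratio of fluorescence range over baseline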
# HEK293 MPD ctr 2-1: nonspecific membrane potential effects, parental HEK293, confirmation, counter-screen for TRPC6 inhibitor project, cell-based, second counter screen; shares compounds with TRPC6 inh; parental HEK293 membrane potential dye fluorescence; maximal acetylcholine challenge after compound addition; signal change vs control, % at 10 µM; hit rate 31% among 920; AID 2779, 2010;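 active = membrane potential signal moving either way by over 3 SD of the maximum-effect control, in both duplicate plates, meaning non-specific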
# HEK293 MPD ctr-1: membrane potential modulation in parental HEK293, confirmation, counter-screen for TRPC6 inhibitor project, cell-based; shares compounds with TRPC6 inh; parental HEK293 membrane potential dye fluorescence; membrane potential signal change, % at 10 µM; hit rate 60% among 920;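 active = membrane potential signal shifting up or down by more than 3 SD of buffer-only wells, on both duplicate plates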
# HEK293 MPD ctr-2: parental HEK293 membrane potential modulation, confirmation, counter-screen for TRPC6 modulator project, cell-based. shares compounds with TRPC6 inh. membrane potential dye fluorescence. membrane potential signal change, % at 10 µM. hit rate 51% among 2,400;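 active = membrane potential signal moves up or down beyond 5 SD from buffer-only wells, on both duplicate plates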
# HEK293 MPD ctr 2-2: second counter-screen for TRPC6 modulators: effect in parental HEK293 cells | shares compounds with TRPC6 inh | membrane potential dye fluorescence; after compound, maximal acetylcholine stimulation | inhibition, % at 10 µM | hit rate 14% among 2,400 | AID 488926;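 active = membrane potential signal drops by more than 5 SD from the mean control signal, in both duplicate plates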;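 also: plate controls were acetylcholine ECmax control wells for no effect and buffer only wells for full effect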
# TRPC4/MOR mod: TRPC4 modulation by TRPC6 hit compounds, confirmation, selectivity assay for TRPC6 modulator project, cell-based, HEK293 TRPC4/mu-opioid, membrane potential dye, mouse; hit rate 69% among 2,400; shares compounds with TRPC6 inh; AID 488927, 2010; membrane potential fluorescence; percent change from control (negative = decrease, positive = increase), % at 10 µM;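 active = membrane potential signal moved up or down beyond 5 SD of buffer control wells, in both duplicate plates, actives on both sides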;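 also: plate controls were assay buffer wells for no effect and DAMGO maximal-effect wells for full effect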
# TRPC4 ctr inh 2: second check of whether TRPC6 modulators also affect mouse TRPC4 | HEK293 TRPC4/mu-opioid, membrane potential dye fluorescence; stimulated with maximal-effect DAMGO | hit rate 55% among 2,400 | AID 488928 | shares compounds with TRPC6 inh | inhibition, % at 10 µM;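 active = drop in membrane potential signal beyond 5 SD of the control wells in both duplicate plates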;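 also: TRPC4 counter screen for TRPC6 hits run under conditions tuned for TRPC6 not TRPC4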
# TRPC6 block conf: mouse TRPC6 channel inhibitors, confirmation, HEK293 cells, membrane potential dye, duplicate; shares compounds with TRPC6 inh; ACh-evoked depolarization; hit rate 43% among 3,300; inhibition, % at 10 µM; AID 488960, 2010;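 active = fluorescence ratio falls more than 5 SD below the full-stimulation control mean, in both duplicate runs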;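 also: integrated fluorescence ratio of peak minus minimum over baseline after agonist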
# TRPC6 act conf: mouse TRPC6 channel activators, confirmation, HEK293 cells, membrane potential dye, duplicate | shares compounds with TRPC6 inh | HEK293-TRPC6 membrane potential dye fluorescence, FDSS | activation, % at 10 µM | hit rate 11% among 2,800 | AID 488961, 2010;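 active = ratio signal rise beyond 5 SD above unstimulated control wells' mean, seen in both duplicate runs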;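 also: plate controls were buffer EC0 wells for no effect and acetylcholine ECmax response for full effect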
# * hit, by the source's call; i = inactive; · = no result shown.
SMILES,TRPC6 activator,TRPC6 inh,TRPC4 block,TRPC4 act,TRPC4 potent,HEK293 MPD ctr-2,HEK293 MPD ctr 2-2,TRPC4/MOR mod,TRPC4 ctr inh 2,TRPC6 block conf,TRPC6 act conf,others
CCOC(=O)C1CCN(C(=O)CCNS(=O)(=O)c2ccc3c(c2)CCN3C(=O)CC)CC1,i,i,i,i,i,·,·,·,·,·,·,
Cc1ccc(C)c2nc3sc(C(=O)N4CCOCC4)c(N)c3cc12,33*,-8.7*,i,74*,i,898%*,i,128%*,i,i,78%*,
COc1cc(/C=C2\C(=N)N3N=CSC3=NC2=O)ccc1OS(=O)(=O)c1ccccc1,i,i,i,i,i,·,·,·,·,·,·,
COc1ccc(C(CNC(=O)c2ccc(NS(=O)(=O)c3ccc4c(c3)OCCO4)cc2)N(C)C)cc1 (stereo not drawn),i,i,i,i,i,·,·,·,·,·,·,
COC(=O)c1sccc1NC(=O)CSc1ccccc1N,i,i,i,i,i,·,·,·,·,·,·,
O=C(O)COc1ccc(/C=C/c2nc3ccc([N+](=O)[O-])cc3s2)cc1,i,-8.5*,i,i,i,·,·,·,·,i,i,TRPC4 spec 2=i;TRPC4 spec=-30%*;HEK293 MPD ctr 2-1=i;HEK293 MPD ctr-1=-426%*
COCCN(Cc1nc(-c2ccc(-c3ccccc3)cc2)oc1C)C(C)C,i,i,i,i,i,·,·,·,·,·,·,
CCOC(=O)c1cnc2c(ccc3ccccc32)c1NCCN(C)C,i,-6.8*,i,i,i,·,·,·,·,i,i,TRPC4 spec 2=74%*;TRPC4 spec=-14%*;HEK293 MPD ctr 2-1=i;HEK293 MPD ctr-1=-232%*
C=CCC1(N(C(C)=O)c2ccccc2C)CCCCC1,i,-9.4*,i,i,i,·,·,·,·,i,i,TRPC4 spec 2=i;TRPC4 spec=-0.4%*;HEK293 MPD ctr 2-1=i;HEK293 MPD ctr-1=0.5%*
